Reference: ChEMBL document CHEMBL4665761, “Optimizing the Benefit/Risk of Acetyl-CoA Carboxylase Inhibitors through Liver Targeting” (J Med Chem, 2020)

Experiments:
[1] = Aqueous solubility of compound at pH 1.2 using tris(hydroxymethyl)aminomethane (tris) salt form of compound; format: physicochemical; details: buffer
[2] = Drug uptake in cynomolgus monkey assessed as plasma concentration at 1 mg/kg, iv tris(hydroxymethyl)aminomethane (tris) salt form of compound after 6 hrs by LC/MS-MS analysis; format: ADME, organism-based, Macaca fascicularis
Method in brief: (§1)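 Monkeys, n = 2, given 1 mg/kg IV as the tris salt in 2% N-methylpyrrolidone/98% sulfobutylether-β-cyclodextrin (12.5%) in 50 mM TRIS, pH 8.0. Plasma and liver concentrations were taken 6 h post-dose.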

[3] = Aqueous solubility of compound at pH 7.4 using tris(hydroxymethyl)aminomethane (tris) salt form of compound; format: physicochemical; details: buffer
[4] = AUC (0 to 24 hrs) in cynomolgus monkey plasma at 5 mg/kg, po tris(hydroxymethyl)aminomethane (tris) salt form of compound and measured up to 24 hrs by LC/MS-MS analysis; format: ADME, organism-based, Macaca fascicularis; set-up: route oral, dose 5 mg/kg, time <=24
Method in brief: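 Cynomolgus monkeys received an oral dose. AUC0–24 came from plasma concentration–time data by the linear trapezoidal rule, averaged for n = 2.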

[5] = Ratio of drug uptake in cynomolgus monkey unbound liver to plasma concentration at 1 mg/kg, iv tris(hydroxymethyl)aminomethane (tris) salt form of compound after 6 hrs by LC/MS-MS analysis; format: ADME, organism-based, Macaca fascicularis; details: other tissue
Method in brief: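 Cynomolgus monkeys (n = 2) given a single IV dose as tris salt in 2% N-methylpyrrolidone / 98% sulfobutylether-betacyclodextrin (12.5%) in 50 mM TRIS buffer, pH 8.0. Plasma and liver sampled 6 h post-dose. Total concentrations converted to unbound using equilibrium-dialysis fu in plasma and liver. Ratio taken as mean free liver over free plasma concentration.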

[6] = Tmax in Wistar-Hannover rat plasma at 5 mg/kg, po tris(hydroxymethyl)aminomethane (tris) salt form of compound and measured up to 24 hrs by LC/MS-MS analysis; format: ADME, organism-based
Method in brief: (§2)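 Plasma concentration–time data, n = 2, averaged. Cmax and Tmax read directly from the data. AUC0–24 by the linear trapezoidal rule. F calculated as dose-normalized AUC PO/IV.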

[7] = AUC (0 to 24 hrs) in Wistar-Hannover rat plasma at 5 mg/kg, po tris(hydroxymethyl)aminomethane (tris) salt form of compound and measured up to 24 hrs by LC/MS-MS analysis; format: ADME, organism-based; set-up: route oral, dose 5 mg/kg, time <=24
Method in brief: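 Male Wistar-Hannover rats (240–350 g), housed singly after 1 week of acclimation, were dosed orally. AUC0–24 came from plasma concentration–time data by the linear trapezoidal rule, averaged for n = 2. Lower detection limit was 1 ng/mL.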

[8] = Tmax in cynomolgus monkey plasma at 5 mg/kg, po tris(hydroxymethyl)aminomethane (tris) salt form of compound and measured up to 24 hrs by LC/MS-MS analysis; format: ADME, organism-based, Macaca fascicularis; method in brief: as §2
[9] = Ratio of drug uptake in cynomolgus monkey liver to plasma at 1 mg/kg, iv tris(hydroxymethyl)aminomethane (tris) salt form of compound after 6 hrs by LC/MS-MS analysis; format: ADME, organism-based, Macaca fascicularis; details: liver and plasma
Method in brief: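 Cynomolgus monkeys (n = 2) given 1 mg/kg IV as the tris salt in 2% N-methylpyrrolidone/98% sulfobutylether-β-cyclodextrin (12.5%) in 50 mM TRIS pH 8.0. Liver and plasma taken 6 h post-dose.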

[10] = Half life in Wistar-Hannover rat plasma at 5 mg/kg, po tris(hydroxymethyl)aminomethane (tris) salt form of compound and measured up to 24 hrs by LC/MS-MS analysis; format: ADME, organism-based
[11] = Drug uptake in cynomolgus monkey liver at 1 mg/kg, iv tris(hydroxymethyl)aminomethane (tris) salt form of compound after 6 hrs by LC/MS-MS analysis; format: ADME, organism-based, Macaca fascicularis; details: read-out: Drug uptake; method in brief: as §1
[12] = Aqueous solubility of compound at pH 6.5 using tris(hydroxymethyl)aminomethane (tris) salt form of compound; format: physicochemical; details: buffer
[13] = Cmax in Wistar-Hannover rat plasma at 5 mg/kg, po tris(hydroxymethyl)aminomethane (tris) salt form of compound and measured up to 24 hrs by LC/MS-MS analysis; format: ADME, organism-based; set-up: route oral, dose 5 mg/kg, time <=24
[14] = Oral bioavailability in Wistar-Hannover rat plasma at 5 mg/kg tris(hydroxymethyl)aminomethane (tris) salt form of compound and measured up to 24 hrs by LC/MS-MS analysis; format: ADME, organism-based; method in brief: as §2
[15] = Oral bioavailability in cynomolgus monkey plasma at 5 mg/kg using tris(hydroxymethyl)aminomethane (tris) salt form of compound and measured up to 24 hrs by LC/MS-MS analysis; format: ADME, organism-based, Macaca fascicularis; method in brief: as §2
[16] = Cmax in cynomolgus monkey plasma at 5 mg/kg, po tris(hydroxymethyl)aminomethane (tris) salt form of compound and measured up to 24 hrs by LC/MS-MS analysis; format: ADME, organism-based, Macaca fascicularis; set-up: route oral, dose 5 mg/kg, time <=24
Method in brief: (§3)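 Cynomolgus monkeys dosed 1 mg/kg IV as the tris salt in 2% N-methylpyrrolidone/98% sulfobutylether-β-cyclodextrin (12.5%) in 50 mM TRIS, pH 8.0, or PO as the tris salt. Plasma was analysed by LC-MS/MS, n = 2. CL = IV dose/AUC; Vss = dose/(AUC × elimination rate constant); Cmax taken from observed data.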

[17] = Half life in cynomolgus monkey plasma at 5 mg/kg, po tris(hydroxymethyl)aminomethane (tris) salt form of compound and measured up to 24 hrs by LC/MS-MS analysis; format: ADME, organism-based, Macaca fascicularis; method in brief: as §3

solubility [1]: 1.32 mM | concentration at 6 h [2]: 88 ng/mL | solubility [3]: 4.77 mM | AUC(0-t) [4]: 36200 ng·h/mL | Ratio [5]: 230 | Tmax [6]: 0.54 h | AUC(0-t) [7]: 2490 ng·h/mL | Tmax [8]: 1.13 h | Kp at 6 h [9]: 15 | half-life [10]: 5.6 h | concentration at 6 h [11]: 1300 ng/mL | solubility [12]: 3.98 mM | Cmax [13]: 390 ng/mL | bioavailability [14]: 48% | bioavailability [15]: 52% | Cmax [16]: 5780 ng/mL | half-life [17]: 11 h
Compound: COc1cc(C(=O)N2CCC3(CC2)CC(=O)c2c(cnn2C(C)C)C3)cc(-c2ccc(C(=O)O)cc2)n1.NC(CO)(CO)CO [CLESACOSTAT TROMETHAMINE]
